Laboratory results taken from ChEMBL document CHEMBL1126804, “Mammalian topoisomerase II inhibitory activity of 1-cyclopropyl-6,8- difluoro-1,4-dihydro-7-(2,6-dimethyl-4-pyridinyl)-4-oxo-3-quinolinecarb oxylic acid and related derivatives” (J Med Chem, 1993).

Key:
[1] = biological target: DNA topoisomerase II (Homo sapiens, UniProt P11388+Q02880); experiment: Tested for inhibition of topoisomerase II isolated from HeLa cells by DNA-cleavage assay
Summary of the method: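 HeLa topo II purified from late-log suspension cultures. Reactions were assembled at 4 °C in 50 mM Tris-Cl pH 7.9, 44 mM NaCl, 10 mM MgCl2, 0.5 mM ATP, 3'-32P-end-labeled pBR322 and 10 units enzyme, then run 20 min at 37 °C. SDS/KCl precipitation captured covalent complex, counted by scintillation.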

[2] = tested on: P388; experiment: In vitro cytotoxicity against P388 murine leukemia cells in culture in a clonogenic assay after 1 hour exposure to drug; format: functional, cell-based; conditions: Mus musculus, P388, 1 h

Row | SMILES | EC50 [1] [µM] | IC50 [2] [µM]
1 | Cc1cc(-c2c(F)c(Sc3ccccc3)c3c(=O)c(C(=O)O)cn(C4CC4)c3c2F)cc(C)n1 | > 420 | 
2 | Cc1cc(-c2c(F)cc3c(=O)c(C(=O)O)cn(C4CC4)c3c2F)cc(C)n1 [WIN-57294] | 7.6 | 29
3 | O=C(O)c1cn(C2CC2)c2c(F)c(-c3ccc(O)cc3)c(F)cc2c1=O | 1.2 | 
4 | Cc1ccc(-c2c(F)cc3c(=O)c(C(=O)O)cn(C4CC4)c3c2F)c(C)n1 | 53 | 
5 | Cc1cc(-c2c(F)cc3c(=O)c(C(=O)O)csc3c2F)cc(C)n1.Cl | > 140 | 
6 | Cc1cc(-c2c(F)cc3c(=O)c(C(=O)O)c(-c4ccccc4)n(C4CC4)c3c2F)cc(C)n1 | > 220 | 
7 | Cc1cc(-c2c(F)cc3c(O)c(C(=O)O)cnc3c2F)cc(C)n1 | > 300 | 
8 | COc1cc([C@@H]2c3cc4c(cc3[C@@H](O[C@@H]3O[C@@H]5CO[C@@H](C)O[C@H]5[C@H](O)[C@H]3O)[C@H]3COC(=O)[C@H]23)OCO4)cc(OC)c1O [ETOPOSIDE] |  | 0.3
9 | O=C(O)c1cn(C2CC2)c2c(F)c(-c3cccnc3)c(F)cc2c1=O | 52 | 
10 | Cc1cc(-c2c(F)cc3c(=O)cc(C)n(C4CC4)c3c2F)cc(C)n1 | 16 | 
11 | Cc1cc(-c2c(F)cc3c(=O)c(C(=O)O)cn(CCF)c3c2F)cc(C)n1 | > 530 | 
12 | Cc1cc(-c2c(F)c(N)c3c(=O)c(C(=O)O)cn(C4CC4)c3c2F)cc(C)n1 | 6.2 | 
13 | O=C(O)c1cn(C2CC2)c2c(F)c(-c3ccncc3)c(F)cc2c1=O | 17 | 
14 | Cc1cc(-c2c(F)cc3c(=O)ccn(C4CC4)c3c2F)cc(C)n1 | 17 | 
15 | Cc1cc(-c2c(F)cc3c(=O)c(C(=O)O)c(C)n(C4CC4)c3c2F)cc(C)n1 | > 260 | 
16 | Cc1cc(-c2c(F)cc3c(=O)c(C(=O)O)cn(-c4ccc(F)cc4)c3c2F)cc(C)n1 | > 430 | 
17 | CN1CCN(c2c(F)cc3c(=O)c(C(=O)O)cn(C4CC4)c3c2F)CC1 | 150 | 
18 | Cc1cc(-c2c(F)cc3c(=O)cc(-c4ccccc4)n(C4CC4)c3c2F)cc(C)n1 | > 240 | 
19 | Cc1cc(-c2c(F)cc3c(=O)c(C(=O)[O-])cn(C(C)(C)C)c3c2F)cc(C)n1.[Na+] | 74 | 
20 | NC1CCN(c2c(F)cc3c(=O)c(C(=O)O)cn(C4CC4)c3c2F)C1 (centres undefined) | 340 | 
21 | Cc1cc(-c2c(F)c(F)c3c(=O)c(C(=O)O)cn(C4CC4)c3c2F)cc(C)n1 | 13 | 
22 | Cc1cc(-c2c(F)cc3c(=O)c(C(=O)O)cn(C4CC4)c3c2F)ccn1 | 16 | 
23 | CCn1cc(C(=O)O)c(=O)c2cc(F)c(-c3cc(C)nc(C)c3)c(F)c21 | 110 | 
